≈ marks a conversion by molar mass, not a printed value. Numbered stars: 1 amine (or outer) side, 2 acyl side, 3 side chain; on linkers, the order of the positions; unused ones are H or OH. Bridge positions count the residues as written; N and C are the ends. Square brackets hold non-standard residues; d marks the D form. Peptide text beside a SMILES is read from it. * marks the point of attachment. X2 = O=C([C@@H](Cc1ccc(-c2ccncc2)cc1)N[*:1])[*:2]; GABA(3R-Bn) = O=C(C[C@H](CN[*:1])Cc1ccccc1)[*:2]; X1 = CC[C@H](C)CCCCC(=O)*; Dab = NCC[C@H](N)C(=O)O; Dap = NC[C@H](N)C(=O)O
How the values were obtained:
Acinetobacter baumannii [1] = test: Antibacterial activity against Acinetobacter baumannii NCTC 13424 by CLSI based broth microdilution method; type: functional
Method in brief: (§1)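 Broth microdilution MIC per CLSI guidelines (M07-A9) in cation-adjusted Mueller-Hinton broth; panel of Gram-negative strains including clinical isolates with reduced polymyxin B susceptibility.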

Pseudomonas aeruginosa [2] = test: Antibacterial activity against Pseudomonas aeruginosa IHMA 517175 by CLSI based broth microdilution method; type: functional; method in brief: as §1
Klebsiella pneumoniae [3] = test: Antibacterial activity against Klebsiella pneumoniae ATCC 4352 by CLSI based broth microdilution method; type: functional; method in brief: as §1
Escherichia coli [4] = test: Antibacterial activity against Escherichia coli ATCC 25922 by CLSI based broth microdilution method; type: functional; method in brief: as §1
Escherichia coli [5] = test: Antibacterial activity against Escherichia coli IHMA 940398 by CLSI based broth microdilution method; type: functional; method in brief: as §1
Pseudomonas aeruginosa [6] = test: Antibacterial activity against Pseudomonas aeruginosa ATCC 27853 by CLSI based broth microdilution method; type: functional; method in brief: as §1
[7] = Ratio of test compound IC50 to polymyxin B IC50 for cytotoxicity against human HK2 cells incubated for 24 hrs by resazurin blue dye based assay; type: cell-based; conditions: HK-2 cells, read-out: Ratio IC50
Method in brief: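 Confluent monolayers of human proximal tubule epithelial HK-2 cells exposed to compound for 24h at 37°C, 5% CO2; top concentration 1,000 or 3,000 μg/mL, semi-log dilutions, 9 points. Viability read with resazurin blue; log-concentration dose-response fit with bottom constrained to zero gives IC50, expressed relative to polymyxin B IC50 run in the same experiment.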

Acinetobacter baumannii [8] = test: Antibacterial activity against Acinetobacter baumannii IHMA 863866 by CLSI based broth microdilution method; type: functional; method in brief: as §1
Klebsiella pneumoniae [9] = test: Antibacterial activity against Klebsiella pneumoniae IHMA 652780 by CLSI based broth microdilution method; type: functional; method in brief: as §1

SMILES	MIC (Acinetobacter baumannii [1]) [µg/mL]	MIC (Pseudomonas aeruginosa [2]) [µg/mL]	MIC (Klebsiella pneumoniae [3]) [µg/mL]	MIC (Escherichia coli [4]) [µg/mL]	MIC (Escherichia coli [5]) [µg/mL]	MIC (Pseudomonas aeruginosa [6]) [µg/mL]	selectivity ratio at 24 h [7]	MIC (Acinetobacter baumannii [8]) [µg/mL]	MIC (Klebsiella pneumoniae [9]) [µg/mL]
CC[C@H](C)CCCCC(=O)N[C@@H](CCN)C(=O)N[C@H](C(=O)N[C@@H](CCN)C(=O)N[C@H]1CCNC(=O)[C@H]([C@@H](C)O)NC(=O)[C@H](CCN)NC(=O)[C@H](CCN)NC(=O)[C@H](CC(C)C)NC(=O)[C@@H](Cc2ccc(-c3ccncc3)cc2)NC(=O)[C@H](CCN)NC1=O)[C@@H](C)O (X1-[Dab]T[Dab][Dab][Dab][X2]L[Dab][Dab]T; lactam 4-C)	2 (≈ 1.56 µM)	32 (≈ 25 µM)	1 (≈ 0.781 µM)	1 (≈ 0.781 µM)	32 (≈ 25 µM)	1 (≈ 0.781 µM)	0.7	–	–
CC[C@H](C)CCCCC(=O)N[C@@H](CCN)C(=O)N[C@H](C(=O)N[C@@H](CCN)C(=O)N[C@H]1CCNC(=O)[C@H]([C@@H](C)O)NC(=O)[C@H](CCN)NC(=O)[C@H](CCN)NC(=O)[C@H](CC(C)C)NC(=O)[C@@H](Cc2ccc(Br)cc2)NC(=O)[C@H](CCN)NC1=O)[C@@H](C)O	0.5 (≈ 0.39 µM)	2 (≈ 1.56 µM)	0.5 (≈ 0.39 µM)	0.5 (≈ 0.39 µM)	4 (≈ 3.12 µM)	0.5 (≈ 0.39 µM)	–	4 (≈ 3.12 µM)	0.5 (≈ 0.39 µM)
CC(C)C[C@@H]1NC(=O)[C@@H](CC2CCCCC2)NC(=O)[C@H](CCN)NC(=O)[C@@H](NC(=O)[C@H](CN)NC(=O)[C@@H](NC(=O)C[C@H](CN)Cc2ccccc2)[C@@H](C)O)CCNC(=O)[C@H]([C@@H](C)O)NC(=O)[C@H](CCN)NC(=O)[C@H](CCN)NC1=O	0.125 (≈ 0.111 µM)	4 (≈ 3.54 µM)	0.06 (≈ 0.0531 µM)	0.25 (≈ 0.221 µM)	16 (≈ 14.2 µM)	0.25 (≈ 0.221 µM)	5.2	64 (≈ 56.6 µM)	4 (≈ 3.54 µM)
CC(C)C[C@@H]1CNC[C@@H](C(=O)N[C@H](C(=O)N[C@@H](CN)C(=O)N[C@H]2CCNC(=O)[C@H]([C@@H](C)O)NC(=O)[C@H](CCN)NC(=O)[C@H](CCN)NC(=O)[C@H](CC(C)C)NC(=O)[C@@H](Cc3ccc(-c4ccccc4)cc3)NC(=O)[C@H](CCN)NC2=O)[C@@H](C)O)C1	0.25 (≈ 0.21 µM)	1 (≈ 0.839 µM)	0.25 (≈ 0.21 µM)	0.25 (≈ 0.21 µM)	2 (≈ 1.68 µM)	0.5 (≈ 0.419 µM)	1.2	0.5 (≈ 0.419 µM)	0.5 (≈ 0.419 µM)
CC(C)C[C@@H]1NC(=O)[C@@H](CC2CCCCC2)NC(=O)[C@H](CCN)NC(=O)[C@@H](NC(=O)[C@H](CN)NC(=O)[C@@H](NC(=O)C[C@H](CN)C2CCCCC2)[C@@H](C)O)CCNC(=O)[C@H]([C@@H](C)O)NC(=O)[C@H](CCN)NC(=O)[C@H](CCN)NC1=O	0.125 (≈ 0.111 µM)	2 (≈ 1.78 µM)	–	0.5 (≈ 0.445 µM)	8 (≈ 7.13 µM)	0.5 (≈ 0.445 µM)	–	32 (≈ 28.5 µM)	2 (≈ 1.78 µM)
CC[C@H](C)CCCCC(=O)N[C@@H](CCN)C(=O)N[C@H](C(=O)N[C@@H](CCN)C(=O)N[C@H]1CCNC(=O)[C@H]([C@@H](C)O)NC(=O)[C@H](CCN)NC(=O)[C@H](CCN)NC(=O)[C@H](CC(C)C)NC(=O)[C@@H](Cc2ccc(-c3ccccc3)cc2)NC(=O)[C@H](CCN)NC1=O)[C@@H](C)O	1 (≈ 0.781 µM)	2 (≈ 1.56 µM)	0.5 (≈ 0.391 µM)	1 (≈ 0.781 µM)	8 (≈ 6.25 µM)	1 (≈ 0.781 µM)	0.14	16 (≈ 12.5 µM)	0.5 (≈ 0.391 µM)
CC[C@H](C)CCCCC(=O)N[C@@H](CCN)C(=O)N[C@H](C(=O)N[C@@H](CCN)C(=O)N[C@H]1CCNC(=O)[C@H]([C@@H](C)O)NC(=O)[C@H](CCN)NC(=O)[C@H](CCN)NC(=O)[C@H](CC(C)C)NC(=O)[C@@H](Cc2ccccc2)NC(=O)[C@H](CCN)NC1=O)[C@@H](C)O (X1-[Dab]T[Dab][Dab][Dab][dF]L[Dab][Dab]T; lactam 4-C)	0.25 (≈ 0.208 µM)	8 (≈ 6.65 µM)	0.125 (≈ 0.104 µM)	0.25 (≈ 0.208 µM)	16 (≈ 13.3 µM)	0.5 (≈ 0.415 µM)	1	32 (≈ 26.6 µM)	4 (≈ 3.32 µM)
CC(C)C[C@@H]1NC(=O)[C@@H](CC2CCCCC2)NC(=O)[C@H](CCN)NC(=O)[C@@H](NC(=O)[C@H](CCN)NC(=O)[C@@H](NC(=O)C[C@H](CN)Cc2ccccc2)[C@@H](C)O)CCNC(=O)[C@H]([C@@H](C)O)NC(=O)[C@H](CCN)NC(=O)[C@H](CCN)NC1=O	0.06 (≈ 0.0524 µM)	8 (≈ 6.99 µM)	–	0.125 (≈ 0.109 µM)	32 (≈ 28 µM)	0.25 (≈ 0.218 µM)	2.4	64 (≈ 55.9 µM)	4 (≈ 3.5 µM)
CC[C@H](C)CCCCC(=O)N[C@@H](CCN)C(=O)N[C@H](C(=O)N[C@@H](CCN)C(=O)N[C@H]1CCNC(=O)[C@H]([C@@H](C)O)NC(=O)[C@H](CCN)NC(=O)[C@H](CCN)NC(=O)[C@H](CC(C)C)NC(=O)[C@@H](CC2CCCCC2)NC(=O)[C@H](CCN)NC1=O)[C@@H](C)O	0.5 (≈ 0.413 µM)	4 (≈ 3.31 µM)	0.5 (≈ 0.413 µM)	0.5 (≈ 0.413 µM)	8 (≈ 6.61 µM)	1 (≈ 0.827 µM)	–	32 (≈ 26.5 µM)	1 (≈ 0.827 µM)
CC(C)C[C@@H]1NC(=O)[C@@H](Cc2ccc(-c3ccccc3)cc2)NC(=O)[C@H](CCN)NC(=O)[C@@H](NC(=O)[C@H](CN)NC(=O)[C@@H](NC(=O)[C@@H]2CNCCN2CC(C)C)[C@@H](C)O)CCNC(=O)[C@H]([C@@H](C)O)NC(=O)[C@H](CCN)NC(=O)[C@H](CCN)NC1=O	0.125 (≈ 0.105 µM)	4 (≈ 3.35 µM)	0.25 (≈ 0.209 µM)	0.125 (≈ 0.105 µM)	8 (≈ 6.7 µM)	0.5 (≈ 0.419 µM)	2.4	4 (≈ 3.35 µM)	0.5 (≈ 0.419 µM)
CC(C)C[C@@H]1NC(=O)[C@@H](Cc2ccccc2)NC(=O)[C@H](CCN)NC(=O)[C@@H](NC(=O)[C@H](CN)NC(=O)[C@@H](NC(=O)[C@@H]2CNCCN2CC(C)C)[C@@H](C)O)CCNC(=O)[C@H]([C@@H](C)O)NC(=O)[C@H](CCN)NC(=O)[C@H](CCN)NC1=O	0.5 (≈ 0.447 µM)	32 (≈ 28.6 µM)	0.25 (≈ 0.224 µM)	0.25 (≈ 0.224 µM)	32 (≈ 28.6 µM)	0.5 (≈ 0.447 µM)	16.6	> 64	16 (≈ 14.3 µM)
CC(C)C[C@@H]1NC(=O)[C@@H](Cc2ccccc2)NC(=O)[C@H](CCN)NC(=O)[C@@H](NC(=O)[C@H](CN)NC(=O)[C@@H](NC(=O)C[C@H](CN)C2CCCCC2)[C@@H](C)O)CCNC(=O)[C@H]([C@@H](C)O)NC(=O)[C@H](CCN)NC(=O)[C@H](CCN)NC1=O	0.25 (≈ 0.224 µM)	8 (≈ 7.17 µM)	0.125 (≈ 0.112 µM)	0.06 (≈ 0.0537 µM)	16 (≈ 14.3 µM)	0.06 (≈ 0.0537 µM)	6.9	> 64	4 (≈ 3.58 µM)
CC(C)C[C@@H]1NC(=O)[C@@H](Cc2ccccc2)NC(=O)[C@H](CCN)NC(=O)[C@@H](NC(=O)[C@H](CN)NC(=O)[C@@H](NC(=O)C[C@H](CN)Cc2ccccc2)[C@@H](C)O)CCNC(=O)[C@H]([C@@H](C)O)NC(=O)[C@H](CCN)NC(=O)[C@H](CCN)NC1=O ({GABA(3R-Bn)}-T[Dap][Dab][Dab][dF]L[Dab][Dab]T; lactam 3-C)	0.125 (≈ 0.111 µM)	8 (≈ 7.12 µM)	0.125 (≈ 0.111 µM)	0.25 (≈ 0.222 µM)	32 (≈ 28.5 µM)	0.125 (≈ 0.111 µM)	12	> 64	–
